The test system of data set [1] is Escherichia coli. The data set can be described thus: Antimicrobial activity against Escherichia coli 205024 after 20 hrs by broth microdilution method. The class given is functional. The settings on record: Escherichia coli, 205024, 20 h. An outline of the steps: (§1)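 Pathogens grown overnight on Columbia agar. Colonies suspended in 0.9% saline to OD 0.1, diluted 1:300 in 1% TSB, final (1-2) × 10^5 cfu/well. Peptides 2-fold serially diluted in 1% TSB from 128 to typically 0.5 μg/mL. Incubation at 37 °C; A595 read after 20 ± 2 h. MIC is the lowest concentration with absorbance not above medium only. Triplicate.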

The subject of data set [2] is Klebsiella pneumoniae. As to the kind of experiment: Antimicrobial activity against Klebsiella pneumoniae DSM 681 after 20 hrs by broth microdilution method. The class given is functional. The settings on record: DSM 681, 20 h. An outline of the steps: as §1
The subject of a further data set is Micrococcus luteus. As to the kind of experiment: Antibacterial activity against Micrococcus luteus ATCC 10240 after 20 hrs by broth microdilution assay. Conditions: ATCC 10240, 20 h. Type of data set: functional. An outline of the steps:
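Nutrient-broth overnight cultures diluted in 1% TSB; E. coli BL21AI 7.5 × 10^5 cells/well, M. luteus ATCC 10240 2 × 10^6 cells/well. Peptides serially 2-fold diluted in 1% TSB from 128 to typically 0.5 μg/mL. Incubation at 37 °C; A595 read after 20 ± 2 h. MIC is the lowest concentration with absorbance not above medium only. Triplicate.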

A short description of data set [3]: Stability in 25% mouse serum assessed as half life at 75 ug/ml by MALDI-TOF-MS analysis. Type of data set: ADME, cell-free. An outline of the steps:
(§2)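 Peptide at 75 μg/mL final in pooled mouse serum (undiluted or 25% v:v aqueous), 37 °C. Triplicate aliquots taken at 0, 30, 60, 120 and 240 min and precipitated with 3% TCA on ice for 10 min. Supernatant neutralized with NaOH and analysed by RP-HPLC on C18 with TFA-containing gradient. Amounts expressed relative to 0 min; metabolites identified by MALDI-TOF-MS.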

A further data set relates to Acinetobacter baumannii. The data set can be described thus: Antimicrobial activity against Acinetobacter baumannii M17 after 20 hrs by broth microdilution method. Type of data set: functional. Conditions: M17, 20 h. The procedure, abridged: as §1
For data set [4], the system named is Enterobacter cloacae. As to the kind of experiment: Antimicrobial activity against Enterobacter cloacae 34654 after 20 hrs by broth microdilution method. The class given is functional. Conditions: Enterobacter cloacae, 34654, 20 h. The procedure, abridged:
as §1

Data set [5] concerns Serum. The data set can be described thus: Stability in 25% mouse serum assessed as peptide-13 level at 75 ug/ml after 30 mins by MALDI-TOF-MS analysis. Type of data set: ADME, cell-free. The settings on record: 0.5 h. An outline of the steps: as §2
Data set [6] deals with Serum. As to the kind of experiment: Stability in 25% mouse serum assessed as peptide-12 level at 75 ug/ml after 2 hrs by MALDI-TOF-MS analysis. The class given is ADME, cell-free. An outline of the steps:
as §2

The nature of data set [7]: Stability in 25% mouse serum assessed as compound remaining at 75 ug/ml after 2 hrs by MALDI-TOF-MS analysis. The class given is ADME, cell-free. Conditions: read-out: Stability. The procedure, abridged: as §2
For data set [8], the system named is Klebsiella pneumoniae. The data set can be described thus: Antimicrobial activity against Klebsiella pneumoniae 57 USA after 20 hrs by broth microdilution method. The class given is functional. An outline of the steps: as §1
The test system of another data set is HeLa. The data set can be described thus: Cytotoxicity against human HeLa cells at 600 ug/ml after 24 hrs by MTT assay. Type of data set: cell-based. An outline of the steps: (§3)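 HeLa (1.5 × 10^4/well, seeded overnight) or SH-SY5Y (2 × 10^4/well, differentiated 5 days with 10 μM trans-retinoic acid) in DMEM/Ham's F-12 with 5% or 15% FBS. Peptide added at 600 μg/mL for 24 h at 37 °C, 5% CO2. MTT 0.5 mg/mL for 4 h, then SDS/HCl for 16 h; A590 read against 650 nm. Normalized to PBS (100%); DMSO 12% as positive control.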

The next data set relates to SH-SY5Y. The data set can be described thus: Cytotoxicity against human SH-SY5Y cells at 600 ug/ml after 24 hrs by MTT assay. The class given is cell-based. An outline of the steps: as §3
In data set [9] the test system is Enterobacter cloacae. As to the kind of experiment: Antimicrobial activity against Enterobacter cloacae Ha89 after 20 hrs by broth microdilution method. Type of data set: functional. Conditions: Ha89, 20 h. An outline of the steps: as §1
The next data set relates to Proteus vulgaris. The data set can be described thus: Antimicrobial activity against Proteus vulgaris ICB 9095 after 20 hrs by broth microdilution method. Type of data set: functional. The settings on record: ICB 9095, 20 h. The procedure, abridged: as §1
In data set [10] the test system is Escherichia coli. The data set can be described thus: Antimicrobial activity against Escherichia coli 70430001 after 20 hrs by broth microdilution method. Conditions: Escherichia coli, 70430001, 20 h. The class given is functional. An outline of the steps:
as §1

Data set [11] concerns Pseudomonas aeruginosa. The data set can be described thus: Antimicrobial activity against Pseudomonas aeruginosa ATCC 27853 after 20 hrs by broth microdilution method. The class given is functional. The settings on record: ATCC 27853, 20 h. An outline of the steps:
(§4)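 Pathogenic strains grown overnight on Columbia agar, colonies suspended in 0.9% saline to OD 0.1, diluted 1:300 in 1% TSB; final (1-2) × 10^5 cfu/well. Peptides 2-fold serially diluted in 1% TSB from 128 μg/mL, typically to 0.5 μg/mL. Incubated 37 °C, absorbance at 595 nm after 20 ± 2 h, in triplicate; MIC = lowest concentration with absorbance not exceeding medium only.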

In data set [12] the test system is Pseudomonas aeruginosa. As to the kind of experiment: Antimicrobial activity against Pseudomonas aeruginosa Walter after 20 hrs by broth microdilution method. The class given is functional. An outline of the steps:
as §4

Data set [13] relates to Pseudomonas aeruginosa. The data set can be described thus: Antimicrobial activity against Pseudomonas aeruginosa DSM 3227 after 20 hrs by broth microdilution method. The settings on record: DSM 3227, 20 h. The class given is functional. An outline of the steps:
as §4

These results are taken from ChEMBL document CHEMBL1155452, “Oncocin (VDKPPYLPRPRPPRRIYNR-NH2): a novel antibacterial peptide optimized against gram-negative human pathogens” (J Med Chem, 2010).

With H-VDKPPYLPRPRPPRRIYNR-NH2 [ONCOCIN], the minimal inhibitory concentration (MIC) with Escherichia coli [1] was determined as 4 µg/mL; in the data set with Klebsiella pneumoniae [2], 0.25 µg/mL; in the data set on Micrococcus luteus, 8 µg/mL; in the data set on Acinetobacter baumannii, 1 µg/mL; in the data set on Enterobacter cloacae [4] it was 0.25 µg/mL; with Klebsiella pneumoniae [8] it was 0.25 µg/mL. Besides, the MIC in the data set with Enterobacter cloacae [9] turned out to be 0.25 µg/mL; in the data set on Proteus vulgaris it was 4 µg/mL; with Escherichia coli [10] it was 1 µg/mL; against Pseudomonas aeruginosa [11], 4 µg/mL; against Pseudomonas aeruginosa [12], 8 µg/mL; against Pseudomonas aeruginosa [13] it was 4 µg/mL. In addition, in data set [3], the half-life at 75 ug/ml is 70 min. Also, the Activity in the data set on Serum [5] was 10%; in the data set with Serum [6], 20%; with HeLa it was “Non-toxic”; in the data set with SH-SY5Y it was “Non-toxic”. The remaining at 2 h, 75 ug/ml in [7] was 60%.
